# Source: PubChem BioAssay
# The list is not random: actives were taken first. Their share in the collection is about 1.5%.
# OXTR potentiate = human OXTR potentiation | P30559 | CHO-OTR cells, Fluo-8 calcium fluorescence, potentiator mode; 0% = oxytocin EC15, 100% = EC100 | activation, % at 3 µM | hit rate 0.061% among 320,000;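 active means activation above that plate's cutoff, the mean activation of tested compounds plus 3 SD, cut at about 6.6% in these data, passing the limit was not always enough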;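 further: 100% uses oxytocin at 75 nM as the full agonist control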
#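 Assay system: CHO-OTR cells, human receptor / Also added: oxytocin at about EC15, sub-maximal agonist stimulus / Dosing: single dose, 3.0 µM nominal final compound concentration / Incubation: 6 min pre-incubation, 100 s read / Technique: Fluo-8 calcium dye fluorescence / Read-out: % activation vs EC15 and EC100 oxytocin / Benchmarks: EC15 oxytocin low, 75 nM oxytocin high / Replicates: singlicate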
# M4 ag = CHRM4 agonism in calcium assay. P08173. CHO-K1 hM4/Gqi5, Fluo-8 calcium fluorescence; vehicle 0%, full acetylcholine response 100%. activation, % at 3 µM. hit rate 0.14% among 360,000. AID 624127;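 active means activation above the run mean over all test wells plus 3 SD, cut at about 32% in these data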;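 further: peak over basal fluorescence ratio per well then scaled between controls; 0% = DMSO wells and 100% = acetylcholine at EC100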
# M4 antag = blocks acetylcholine activation of human M4 receptor | P08173 | hit rate 0.73% among 360,000 | CHO-hM4 cells, ACh EC80, Fluo-8 calcium fluorescence | inhibition, % at 3 µM;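 active means inhibition above its plate's cutoff, the mean inhibition of sample wells plus 3 SD, cut at about 27% in these data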;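 further: 0% = acetylcholine EC80 with DMSO and 100% = DMSO without agonist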
# V1R ag counter = counter-screen for oxytocin receptor agonists: human V1a receptor agonists | CHO-V1R cells, Fluo-8 calcium fluorescence, agonist mode; 0% DMSO, 100% 3 nM vasopressin | activation, % at 3 µM | hit rate 0.25% among 320,000 | AID 2797;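 active means activation above the mean activation of all tested compounds plus 3 SD, per screening run, cut at about 20% in these data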;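 further: signal is peak over basal fluorescence ratio across a 100 second FLIPR read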
# Target sequence (P37288 whole entry, looked up): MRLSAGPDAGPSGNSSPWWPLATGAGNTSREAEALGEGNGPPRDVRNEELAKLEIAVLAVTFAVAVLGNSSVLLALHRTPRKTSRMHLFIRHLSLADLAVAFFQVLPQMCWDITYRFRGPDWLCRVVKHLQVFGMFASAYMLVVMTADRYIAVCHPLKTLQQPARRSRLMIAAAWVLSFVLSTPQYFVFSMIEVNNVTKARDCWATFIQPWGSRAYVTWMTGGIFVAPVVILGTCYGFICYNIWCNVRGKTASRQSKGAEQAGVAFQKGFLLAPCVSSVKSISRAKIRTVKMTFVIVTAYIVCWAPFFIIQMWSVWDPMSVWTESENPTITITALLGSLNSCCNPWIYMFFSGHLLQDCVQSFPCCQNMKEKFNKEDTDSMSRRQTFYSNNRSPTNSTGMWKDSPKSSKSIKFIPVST
# M4 PAM = positive allosteric modulators of human muscarinic M4 receptor; hit rate 0.4% among 360,000; AID 624126; activation, % at 3 µM; CHO-K1 hM4/Gqi5, Fluo-8 calcium fluorescence, ACh EC20; 0% = ACh EC20, 100% = maximal ACh;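 active means activation above its plate's cutoff, the mean activation of sample wells plus 3 SD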
# OXTR agonist = agonists of human oxytocin receptor; P30559; CHO-OTR cells, Fluo-8 calcium fluorescence; normalized: DMSO 0%, oxytocin 100%; activation, % at 3 µM; hit rate 0.32% among 320,000; AID 2435;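 active means activation above the mean of all tested compounds plus 3 SD, cutoff set per screening run, cut at about 20% in these data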;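 further: peak over basal fluorescence ratio from a 100 s FLIPR kinetic read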
# OXTR pot confirm = confirmation of human oxytocin receptor potentiators | shares compounds with OXTR potentiate | activation, % at 3 µM | CHO-OTR cells, Fluo-8 calcium fluorescence, potentiation; scaled from low-dose to maximal oxytocin | AID 434985 | 180 tested, under 10 active;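 active means mean percent activation over triplicates above a cutoff set from solvent-only control plates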;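 further: compounds tested in the presence of an EC15 dose of oxytocin; 0% = EC15 oxytocin with DMSO and 100% = EC100 oxytocin with DMSO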
# An asterisk follows results filed as active; . = not tested or not shown.
SMILES,OXTR potentiate,M4 ag,M4 antag,V1R ag counter,M4 PAM,OXTR agonist,OXTR pot confirm
COc1cc(/C=C2/S/C(=N/S(=O)(=O)Cc3ccccc3)NC2=O)c([N+](=O)[O-])cc1OC,13.1*,-0.5,11.1,1.2,-3.5,2.2,-4.5
COc1cc(/C=C2/SC(=S)N(Cc3ccccc3)C2=O)ccc1OCC(=O)O,-18.5,1.4,-6.7,1.8,0.6,-0.4,.
Cc1ccc(S(=O)(=O)N2CCCCC2)cc1NC(=O)COC(=O)c1ccc2c(c1)OCO2,-6.1,0.8,6.6,3.8,-19.4,0.7,.
Cc1ccc(-n2nc(C(=O)c3ccccc3)n3c(=O)c(Cc4ccccc4)nnc23)cc1,9.9*,-2.1,4.9,-2.0,2.9,-0.6,0.0
CC(C)(C)NC(=O)c1cc(C(C)(C)C)c(O)c(C(C)(C)C)c1,10.4*,-1.4,9.5,0.8,-1.1,-2.7,-1.8
COc1ccc(CCC(=O)NCCOc2ccccc2Cl)cc1,-1.4,15.2,-1.1,-0.7,-14.5,-1.4,.
O=S(=O)(c1ccc2ccccc2c1)N1CCN(c2ccc(O)cc2)CC1,-6.9,1.8,5.0,2.3,-0.4,3.3,.
O=C(O)c1ccc(-c2nnn(Cc3ccccc3F)n2)cc1,7.6*,-0.2,-3.8,1.6,-2.6,1.9,-4.3
S=c1[nH]nc(-c2ccncc2)n1/N=C/c1cn(-c2ccccc2)nc1-c1ccccc1,20.5*,12.3,0.1,1.0,8.8,-0.3,7.5*
CCOC(=O)c1c(CN2CCC(C)CC2)oc2ccc(OC)cc12,11.9*,-1.2,-1.6,-1.0,-1.6,-2.3,-5.5
Cc1nnc(NC(=O)c2cc(-c3ccncc3)nc3c(C)cccc23)s1,14.8*,0.0,3.3,-1.1,-2.1,-1.0,4.5
COCCCNC(=O)C[C@@H]1C[C@@]2(C(=O)OC)CC(C)(C)CC=C2N(Cc2ccccc2)C1=O,.,2.4,-2.1,.,8.0,.,.
COCCCNc1c2c(nc3nnnn13)CCCC2,13.5*,2.8,-4.1,0.5,17.5,2.2,-1.8
COc1ccc2c(c1)OC[C@H]1[C@H]2N2C(=O)c3cc(F)ccc3NC(=O)[C@@]2(C)[C@H]1c1ccccc1,12.9*,3.7,56.7*,1.8,-14.7,1.9,-8.2
Nc1ccc2nc(CCc3ccccc3)[nH]c2c1,-3.6,6.1,-6.4,1.0,3.5,-0.3,.
CC(=O)N1c2ccccc2S(=O)(=O)c2c1ccc1ccccc21,.,3.4,-6.2,.,4.1,.,.
C/C(=N/NC(=O)CNC(=O)c1ccccn1)c1cccc([N+](=O)[O-])c1,11.8*,2.2,-2.8,1.2,1.9,1.1,-2.9
C[C@H]1COC(=O)[C@@H](Cc2ccc(F)cc2)C/C=C\C[C@@H](CC(=O)NCCO)C(=O)N1,14.2*,4.6,7.2,1.0,6.0,1.6,-3.1
CCc1nc2c(OCc3ccc(Cl)cc3Cl)cccn2c1N(C)C(=O)c1ccccc1F,.,2.7,5.2,.,-5.4,.,.
COc1cc2c(cc1N)-c1ccc(N)cc1C2,.,0.5,-10.0,.,-5.2,.,.
O=C(CSc1ncnc2sc3c(c12)CCC3)NCC1CCCO1 (stereo unspecified),20.4*,2.0,-8.1,1.6,-4.0,-0.9,-3.1
CCOC(=O)c1cnc2cc(-c3ccc(C)cc3)nn2c1-c1ccccc1,14.1*,0.1,6.4,1.4,-1.4,1.9,-10.9
CCCC(O)(CCN1CCOCC1)c1ccc(Cl)cc1 (stereo unspecified),-7.3,0.7,21.6,-0.9,-40.4,-0.7,.
Cc1ccc(S(=O)(=O)N2CCCCC2c2cccnc2)c(C)c1C (stereo unspecified),-2.4,1.5,-3.5,-0.5,-14.5,0.0,.
CCOc1ccccc1Oc1c(C)oc2cc(OC(=O)c3ccco3)ccc2c1=O,13.2*,-0.1,3.1,0.0,-5.2,-0.9,0.9
SMILES,OXTR potentiate,M4 ag,M4 antag,V1R ag counter,M4 PAM,OXTR agonist,OXTR pot confirm
O=C(O)c1cnn(-c2nc(-c3ccc(Br)cc3)cs2)c1C(F)(F)F,-19.1,7.2,13.5,0.3,-9.8,-1.7,.
c1ccc(COc2ncnc3c2ncn3CCCNCC(c2ccccc2)c2ccccc2)cc1,.,15.8,9.1,.,-6.5,.,.
CN(Cc1nc2ccccc2c(=O)[nH]1)C(=O)c1ccc(S(=O)(=O)N2CCCC2)cc1,12.9*,2.1,-0.3,-0.2,5.1,2.6,-3.0
Cc1ccc(SCc2cc(=O)n3[nH]cnc3n2)cc1,9.8*,0.6,-7.4,-0.8,0.8,1.0,-4.0
Nc1ncnc2c1ncn2[C@@H]1O[C@H](CNCc2ccc(-n3cccn3)cc2)[C@@H](O)[C@H]1O,-4.0,0.1,3.6,0.8,-3.1,1.8,.
N#CCOC(=O)/C=C/c1ccc2c(c1)OCO2,-11.1,1.7,-3.3,1.2,-0.3,-0.2,.
O=C(NC(=S)Nc1ccccc1N1CCCC1)c1ccc(-c2cccc([N+](=O)[O-])c2)o1,10.8*,2.7,-14.4,-1.1,2.5,0.5,-7.0
CCc1ccc(NC(=O)Cc2ccc(NC3=NC4CS(=O)(=O)CC4S3)cc2)cc1 (stereo unspecified),8.3*,0.1,0.8,0.4,2.5,0.2,-4.2
CNc1ccc(Br)cc(C(=O)/C=C/c2ccc(OC)cc2OC)c1=O,-4.2,-0.1,-12.9,2.6,2.6,5.7,.
Cc1cc(C)cc(C(=O)NN2CCOCC2)c1,3.1,0.6,4.1,0.6,6.8,-1.2,.
COc1ccc([N+](=O)[O-])cc1-n1cccc1,12.9*,0.5,-0.4,-0.4,0.9,0.1,-7.2
CCOc1ccccc1NC(=O)c1cccc(NC(=O)CC(c2ccccc2)c2ccccc2)c1,26.4*,0.6,-11.8,2.0,22.2,3.5,9.7*
Cc1c(C(=O)NCCc2ccccc2)oc2ccccc12,11.1*,0.0,-1.3,-0.8,-2.2,-2.0,-9.5
CCCN(CCC)CCNC(=O)CCC(=O)Nc1ccc2nc(N3CCN(C)CC3)cc(C)c2c1,12.3*,-0.1,9.3,0.6,5.7,0.3,-0.9
Cc1ccc(NC(=O)CCS(=O)(=O)c2ccccc2)cc1S(=O)(=O)N1CCOCC1,11.4*,2.6,2.9,1.2,4.5,2.3,-0.8
Cc1ccccc1C1=C/C(=C(\SS/C(C(=O)c2ccc(OCC(=O)O)c(Cl)c2Cl)=C2\C=C(c3ccccc3C)SS2)C(=O)c2ccc(OCC(=O)O)c(Cl)c2Cl)SS1,.,0.8,-7.7,.,1.8,.,.
